According to ChEMBL document CHEMBL4613215, “Structure-Activity Relationships for a Series of (Bis(4-fluorophenyl)methyl)sulfinyl Alkyl Alicyclic Amines at the Dopamine Transporter: Functionalizing the Terminal Nitrogen Affects Affinity, Selectivity, and Metabolic Stability” (J Med Chem, 2020):
pIC50, pKi: −log10 of the molar value.

Legend:
[1] = Effect on locomotor activity in mouse assessed as increase in total ambulations at 3 to 30 mg/kg, ip measured during 30 mins of 2 hrs test by open field test; type: ADME, organism-based; details: in vivo
How it was run: (§1)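 Mice acclimatized ~2 h, injected i.p. then placed immediately in open-field chambers with infrared beam arrays; beam breaks over 2 h converted to distance; maximum distance per 30 min reported; n=6 per group, each mouse used once; two-way ANOVA (Drug, Dose) with Tukey post-hoc versus vehicle.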

[2] = Half life in rat liver microsomes at 10 uM in presence of NADPH generating system by LC-MS/MS analysis; type: ADME, Microsome
[3] = Effect on locomotor activity in mouse assessed as increase in total ambulations at 3 to 56 mg/kg, ip measured during 30 mins of 2 hrs test by open field test; type: ADME, organism-based; details: in vivo; how it was run: as §1
[4] = Half life in mouse liver microsomes at 10 uM in presence of NADPH by LC-MS/MS analysis; type: ADME, Microsome
[5] = target: Sodium-dependent dopamine transporter (Rattus norvegicus, UniProt P23977); assay: Displacement of [3H]WIN35428 from DAT in Sprague-Dawley rat striatum membranes incubated for 120 mins by microbeta scintillation counting method; type: cell membranes, Membrane
Chain of Sodium-dependent dopamine transporter (Rattus norvegicus, UniProt P23977) (P23977 whole entry): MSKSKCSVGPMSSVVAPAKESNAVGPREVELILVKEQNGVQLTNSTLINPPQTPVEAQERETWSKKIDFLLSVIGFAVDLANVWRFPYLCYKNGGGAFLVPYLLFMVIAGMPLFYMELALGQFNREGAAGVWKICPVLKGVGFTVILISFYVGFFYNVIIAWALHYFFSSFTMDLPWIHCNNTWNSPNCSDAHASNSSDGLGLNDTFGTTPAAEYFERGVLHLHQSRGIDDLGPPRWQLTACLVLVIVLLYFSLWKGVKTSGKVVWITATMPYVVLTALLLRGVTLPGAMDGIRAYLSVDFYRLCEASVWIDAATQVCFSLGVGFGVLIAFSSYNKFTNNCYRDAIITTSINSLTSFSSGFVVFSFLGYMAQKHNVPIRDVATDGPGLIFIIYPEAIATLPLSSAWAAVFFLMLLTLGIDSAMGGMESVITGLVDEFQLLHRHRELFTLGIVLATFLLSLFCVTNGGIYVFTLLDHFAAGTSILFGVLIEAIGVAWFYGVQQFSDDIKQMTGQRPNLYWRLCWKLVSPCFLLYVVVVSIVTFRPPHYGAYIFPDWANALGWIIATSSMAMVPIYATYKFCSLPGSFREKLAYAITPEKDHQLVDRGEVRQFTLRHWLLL

[6] = species: Rattus norvegicus; assay: Selectivity ratio of Ki for displacement of [3H]citalopram from in SERT Sprague-Dawley rat midbrain membranes to Ki for displacement of [3H]WIN 35428 from DAT in Sprague-Dawley rat striatum membranes
[7] = target: Sigma non-opioid intracellular receptor 1 (Cavia porcellus, UniProt Q60492); assay: Displacement of [3H]-(+)-pentazocine from Sigma1 receptor in guinea pig cortex membranes incubated for 120 mins by microbeta scintillation counting method; type: cell membranes
Chain of Sigma non-opioid intracellular receptor 1 (Q60492 whole entry): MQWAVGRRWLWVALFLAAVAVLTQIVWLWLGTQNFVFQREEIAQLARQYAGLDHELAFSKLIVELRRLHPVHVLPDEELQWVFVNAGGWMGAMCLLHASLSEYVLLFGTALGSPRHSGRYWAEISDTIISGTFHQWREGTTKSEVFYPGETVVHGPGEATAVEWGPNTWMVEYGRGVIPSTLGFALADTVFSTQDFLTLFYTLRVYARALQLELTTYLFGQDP

[8] = target: Sodium-dependent serotonin transporter (Rattus norvegicus, UniProt P31652); assay: Displacement of [3H]citalopram from SERT in Sprague-Dawley rat midbrain membranes incubated for 60 mins by microbeta scintillation counting method; type: cell membranes, Membrane
Chain of Sodium-dependent serotonin transporter (P31652 whole entry): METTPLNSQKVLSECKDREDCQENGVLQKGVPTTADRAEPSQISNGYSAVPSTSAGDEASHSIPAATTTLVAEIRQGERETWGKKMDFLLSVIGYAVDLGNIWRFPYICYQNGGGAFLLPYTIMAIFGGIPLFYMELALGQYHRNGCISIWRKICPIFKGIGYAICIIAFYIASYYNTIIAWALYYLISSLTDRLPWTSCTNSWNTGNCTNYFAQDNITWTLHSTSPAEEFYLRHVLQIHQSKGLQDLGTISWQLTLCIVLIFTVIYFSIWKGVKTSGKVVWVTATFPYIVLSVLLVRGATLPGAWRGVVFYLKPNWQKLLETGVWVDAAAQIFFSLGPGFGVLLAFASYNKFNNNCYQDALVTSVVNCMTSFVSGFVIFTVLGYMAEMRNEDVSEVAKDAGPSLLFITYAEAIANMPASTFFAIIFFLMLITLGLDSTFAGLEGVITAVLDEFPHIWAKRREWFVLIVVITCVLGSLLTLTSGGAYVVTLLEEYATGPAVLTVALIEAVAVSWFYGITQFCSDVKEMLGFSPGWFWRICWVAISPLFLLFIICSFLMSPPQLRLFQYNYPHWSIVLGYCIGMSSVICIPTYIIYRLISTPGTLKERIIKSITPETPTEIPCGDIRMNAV

[9] = Stability in mouse liver microsomes at 10 uM after 60 mins in presence of NADPH by LC-MS/MS analysis; type: ADME, Microsome; details: 1 h
[10] = species: Homo sapiens; assay: Selectivity ratio of Ki for displacement of [3H]WIN35428 from DAT Y156F mutant (unknown origin) transiently expressed in COS7 cells to Ki for displacement of [3H]WIN35428 from DAT (unknown origin) transiently expressed in COS7 cells; type: cell-based
[11] = target: T1, Sodium-dependent dopamine transporter (Homo sapiens, UniProt Q01959); assay: Inhibition of human DAT transiently expressed in COS7 cells assessed as reduction in [3H]-DA uptake measured after 5 mins by beta-scintillation counting method; type: cell-based, COS-7
T1 sequence (Q01959 whole entry): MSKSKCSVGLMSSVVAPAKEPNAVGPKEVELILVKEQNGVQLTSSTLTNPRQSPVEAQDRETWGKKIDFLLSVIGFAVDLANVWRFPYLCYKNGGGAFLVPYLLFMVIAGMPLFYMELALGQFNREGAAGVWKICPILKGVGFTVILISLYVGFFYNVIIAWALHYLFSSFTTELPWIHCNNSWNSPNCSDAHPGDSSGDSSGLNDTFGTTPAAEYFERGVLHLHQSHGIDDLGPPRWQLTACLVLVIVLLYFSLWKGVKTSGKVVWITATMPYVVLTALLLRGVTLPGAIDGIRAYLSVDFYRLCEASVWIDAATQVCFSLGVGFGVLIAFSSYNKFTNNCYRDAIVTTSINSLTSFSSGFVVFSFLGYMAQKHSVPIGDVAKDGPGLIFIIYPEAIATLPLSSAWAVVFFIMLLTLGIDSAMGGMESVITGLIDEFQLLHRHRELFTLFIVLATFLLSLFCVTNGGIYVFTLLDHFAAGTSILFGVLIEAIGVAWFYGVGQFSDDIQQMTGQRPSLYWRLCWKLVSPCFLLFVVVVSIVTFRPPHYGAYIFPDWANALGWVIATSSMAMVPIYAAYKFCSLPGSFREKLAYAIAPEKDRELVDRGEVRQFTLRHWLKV

[12] = target: T1, Sodium-dependent dopamine transporter; assay: Displacement of [3H]WIN35428 from DAT (unknown origin) transiently expressed in COS7 cells incubated for > 90 mins by beta scintillation counting method; type: cell-based, COS-7
[13] = Displacement of [3H]WIN35428 from DAT Y156F mutant (unknown origin) transiently expressed in COS7 cells incubated for > 90 mins by beta scintillation counting method; type: cell-based, Homo sapiens; details: cos-7
[14] = Stability in mouse liver microsomes assessed as parent compound remaining at 10 uM after 60 mins in presence of NADPH by LC-MS/MS analysis; type: ADME, Microsome; details: read-out: Stability
[15] = Selectivity ratio of IC50 for inhibition of human ERG to Ki for displacement of [3H]WIN 35428 from DAT in Sprague-Dawley rat striatum membranes
[16] = target: Voltage-gated inwardly rectifying potassium channel KCNH2 (Homo sapiens, UniProt Q12809); assay: Inhibition of human ERG
Chain of Voltage-gated inwardly rectifying potassium channel KCNH2 (Q12809 whole entry): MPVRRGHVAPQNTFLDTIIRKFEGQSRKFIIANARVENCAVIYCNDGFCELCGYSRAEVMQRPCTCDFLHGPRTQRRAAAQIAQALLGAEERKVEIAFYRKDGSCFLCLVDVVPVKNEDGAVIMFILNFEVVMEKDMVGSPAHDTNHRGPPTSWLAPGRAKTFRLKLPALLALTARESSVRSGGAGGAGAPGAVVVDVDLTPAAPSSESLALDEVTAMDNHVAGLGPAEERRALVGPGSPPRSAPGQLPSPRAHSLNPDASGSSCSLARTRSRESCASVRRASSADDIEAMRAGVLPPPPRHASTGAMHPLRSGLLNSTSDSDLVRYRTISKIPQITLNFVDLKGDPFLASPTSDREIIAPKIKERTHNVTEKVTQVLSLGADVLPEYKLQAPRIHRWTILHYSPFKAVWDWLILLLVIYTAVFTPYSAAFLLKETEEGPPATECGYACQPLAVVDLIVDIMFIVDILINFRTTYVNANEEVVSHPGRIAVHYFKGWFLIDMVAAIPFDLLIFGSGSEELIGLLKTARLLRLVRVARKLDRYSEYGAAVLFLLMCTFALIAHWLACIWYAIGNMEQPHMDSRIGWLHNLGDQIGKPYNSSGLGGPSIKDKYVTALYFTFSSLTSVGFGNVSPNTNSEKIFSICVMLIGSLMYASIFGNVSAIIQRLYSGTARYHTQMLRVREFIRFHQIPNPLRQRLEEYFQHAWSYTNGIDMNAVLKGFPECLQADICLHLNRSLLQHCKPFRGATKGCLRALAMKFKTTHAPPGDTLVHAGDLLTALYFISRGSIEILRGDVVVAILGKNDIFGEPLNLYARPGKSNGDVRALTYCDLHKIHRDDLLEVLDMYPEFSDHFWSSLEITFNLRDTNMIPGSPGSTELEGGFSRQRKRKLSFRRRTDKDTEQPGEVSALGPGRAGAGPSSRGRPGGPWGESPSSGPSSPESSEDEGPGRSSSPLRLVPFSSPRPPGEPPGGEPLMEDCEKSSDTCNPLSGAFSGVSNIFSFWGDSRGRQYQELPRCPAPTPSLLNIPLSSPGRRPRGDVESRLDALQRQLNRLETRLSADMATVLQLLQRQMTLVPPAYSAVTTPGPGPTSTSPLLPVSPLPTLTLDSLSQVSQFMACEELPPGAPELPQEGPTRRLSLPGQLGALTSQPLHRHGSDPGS

[17] = Effect on locomotor activity in mouse assessed as increase in total ambulations at 1 to 10 mg/kg, ip measured during 30 mins of 2 hrs test by open field test; type: ADME, organism-based; details: in vivo; how it was run: as §1
[18] = Half life in human liver microsomes at 10 uM after 60 mins in presence of NADPH by LC-MS/MS analysis; type: ADME, Microsome; details: for half-life at 10 µM: liver microsomes
[19] = Stability in human liver microsomes assessed as parent compound remaining at 10 uM after 60 mins in presence of NADPH by LC-MS/MS analysis; type: ADME, Microsome; details: read-out: Stability
[20] = Effect on locomotor activity in mouse assessed as increase in total ambulations at 1 to 30 mg/kg, ip measured during 30 mins of 2 hrs test by open field test; type: ADME, organism-based; details: in vivo; how it was run: as §1
[21] = Drug metabolism in mouse liver microsomes assessed as 1-(2-((Bis(4-fluorophenyl)methyl)thio)ethyl)-3,5-cis-dimethylpiperazine metabolite formation by HPLC/MS analysis; type: ADME, Microsome

| Compound | pKi [5] | Ratio Ki [6] | pKi [7] | pKi [8] | Stability [9] | further results |
| --- | --- | --- | --- | --- | --- | --- |
| COC(=O)[C@H]1[C@@H](OC(=O)c2ccccc2)C[C@@H]2CC[C@H]1N2C [COCAINE] | – | – | – | – | – | Activity [1]: Toxic |
| CC(O)CN1CCN(CC[S+]([O-])C(c2ccc(F)cc2)c2ccc(F)cc2)CC1 (centres undefined) | – | – | – | – | – | half-life at 10 µM [2]: 126 min; Activity [3]: Non-Toxic; half-life at 10 µM [4]: 126 min |
| OC(Cc1ccc(C(F)(F)F)cc1)CN1CCN(CCSC(c2ccc(F)cc2)c2ccc(F)cc2)CC1 (centres undefined) | 7.63 | 191 | 6.73 | 5.35 | – | – |
| [O-][S+](CCN1CCN(C[C@H](O)Cc2ccccc2)CC1)C(c1ccc(F)cc1)c1ccc(F)cc1 (some centres undefined) | 8.44 | 5150 | 6.48 | 4.73 | Unstable | – |
| OC(CN1CCC2(CCN(CCSC(c3ccc(F)cc3)c3ccc(F)cc3)CC2)C1)c1ccccc1 (centres undefined) | 6.90 | 1 | 7.34 | – | – | Ratio Ki [10]: 2.3; pKi [11]: 6.57; pKi [12]: 6.98; pKi [13]: 6.62; remaining at 1 h, 10 µM [14]: 30 to 44%; Selectivity ratio [15]: 13 |
| CC(O)CN1CCC2(CCN(CC[S+]([O-])C(c3ccc(F)cc3)c3ccc(F)cc3)CC2)C1 (centres undefined) | – | 1.4 | 7.19 | – | – | – |
| COc1ccc(CC(O)CN2CCN(CCSC(c3ccc(F)cc3)c3ccc(F)cc3)CC2)cc1 (centres undefined) | 8.72 | 743 | 8.02 | 5.85 | – | – |
| Fc1ccc(C(SCCCN2CCN(CCCc3ccccc3)CC2)c2ccc(F)cc2)cc1 | 8.06 | 122 | 7.53 | 5.97 | – | – |
| C[C@@H](O)CN1CCN(CCSC(c2ccc(F)cc2)c2ccc(F)cc2)CC1 | 7.14 | 40 | 8.52 | 5.55 | – | – |
| C[C@H](O)CN1CCN(CC[S+]([O-])C(c2ccc(F)cc2)c2ccc(F)cc2)CC1 (some centres undefined) | 6.27 | – | 6.55 | 3.70 | Stable | – |
| C[C@@H](O)CN1CCN(CC[S+]([O-])C(c2ccc(F)cc2)c2ccc(F)cc2)CC1 (some centres undefined) | 6.11 | – | 6.04 | 4.09 | Stable | – |
| C[C@@H]1CN(CCSC(c2ccc(F)cc2)c2ccc(F)cc2)C[C@H](C)N1 | 7.03 | 141 | 6.95 | 4.88 | – | – |
| CC(O)CN1[C@H](C)CN(CC[S+]([O-])C(c2ccc(F)cc2)c2ccc(F)cc2)C[C@@H]1C (some centres undefined) | – | 78 | 6.50 | – | – | Ratio Ki [10]: 7.5; pKi [11]: 6.26; pKi [12]: 6.39; pIC50 [16]: 5.14; pKi [13]: 5.52; remaining at 1 h, 10 µM [14]: 30 to 44% |
| COc1ccc(CC(O)CN2CCN(CC[S+]([O-])C(c3ccc(F)cc3)c3ccc(F)cc3)CC2)cc1 (centres undefined) | 8.52 | 4850 | 7.50 | 4.84 | Unstable | – |
| C[C@@H]1CN(CC[S+]([O-])C(c2ccc(F)cc2)c2ccc(F)cc2)C[C@H](C)N1CC(O)Cc1ccccc1 (some centres undefined) | – | 379 | 7.12 | – | – | Ratio Ki [10]: 5.8; pKi [11]: 7.95; pKi [12]: 8.42; pIC50 [16]: 7.04; pKi [13]: 7.72; remaining at 1 h, 10 µM [14]: < 10%; Selectivity ratio [15]: 30 |
| C[C@@H]1CN(CCSC(c2ccc(F)cc2)c2ccc(F)cc2)C[C@H](C)N1C[C@@H](C)O | 7.40 | – | 8.66 | 4.70 | – | Activity [17]: Non-Toxic; half-life at 10 µM [18]: > 40 min; remaining at 1 h, 10 µM [19]: > 30%; remaining at 1 h, 10 µM [14]: 30% |

| Compound | pKi [5] | Ratio Ki [6] | pKi [7] | pKi [8] | Stability [9] | further results |
| --- | --- | --- | --- | --- | --- | --- |
| [O-][S+](CCCN1CCN(CCCc2ccccc2)CC1)C(c1ccc(F)cc1)c1ccc(F)cc1 (centres undefined) | 7.39 | 27 | 7.40 | 5.96 | Unstable | – |
| O[C@@H](Cc1ccccc1)CN1CCN(CCSC(c2ccc(F)cc2)c2ccc(F)cc2)CC1 | 8.82 | 908 | 8.11 | 5.86 | Unstable | – |
| [O-][S+](CCN1CCN(CC(O)Cc2ccc(F)cc2)CC1)C(c1ccc(F)cc1)c1ccc(F)cc1 (centres undefined) | 8.89 | 9540 | 7.13 | 4.91 | Unstable | – |
| OC(Cc1ccc(F)cc1)CN1CCN(CCSC(c2ccc(F)cc2)c2ccc(F)cc2)CC1 (centres undefined) | 8.76 | 796 | 7.53 | 5.86 | Unstable | – |
| [O-][S+](CCN1CCN(CC(O)Cc2ccc(C(F)(F)F)cc2)CC1)C(c1ccc(F)cc1)c1ccc(F)cc1 (centres undefined) | 7.93 | 991 | 6.83 | 4.94 | Unstable | – |
| CCC(=O)N1CCN(CCSC(c2ccc(F)cc2)c2ccc(F)cc2)CC1 | 5.29 | 0.5 | 7.48 | 5.60 | – | – |
| CC(O)CN1CCN(CCSC(c2ccc(F)cc2)c2ccc(F)cc2)CC1 (centres undefined) | – | – | – | – | – | half-life at 10 µM [2]: 14 min |
| O=C(CCc1ccccc1)N1CCN(CCSC(c2ccc(F)cc2)c2ccc(F)cc2)CC1 | 5.55 | 0.9 | 6.53 | 5.60 | – | – |
| C[C@H](O)CN1[C@H](C)CN(CCSC(c2ccc(F)cc2)c2ccc(F)cc2)C[C@@H]1C | 7.55 | – | 8.23 | 4.81 | – | Activity [17]: Non-Toxic; half-life at 10 µM [18]: > 40 min; remaining at 1 h, 10 µM [19]: > 30%; remaining at 1 h, 10 µM [14]: 10% |
| CC(O)CN1[C@H](C)CN(CCSC(c2ccc(F)cc2)c2ccc(F)cc2)C[C@@H]1C (mixture of isomers) | 7.64 | – | 8.25 | – | – | pKi [11]: 7.00; t1/2 ([18]; microsomes, 1 h, 10 µM): > 40 min; pKi [12]: 7.23; pIC50 [16]: 6.20; Activity [20]: Non-Toxic; remaining at 1 h, 10 µM [19]: > 30%; remaining at 1 h, 10 µM [14]: < 10%; Drug metabolism [21]: Metabolite_Detected; half-life at 10 µM [4]: 20 min |
| [O-][S+](CCN1CCN(C[C@@H](O)Cc2ccccc2)CC1)C(c1ccc(F)cc1)c1ccc(F)cc1 (some centres undefined) | 8.87 | 15900 | 7.56 | 4.67 | Unstable | – |
| O[C@H](Cc1ccccc1)CN1CCN(CCSC(c2ccc(F)cc2)c2ccc(F)cc2)CC1 | 8.41 | 207 | 7.63 | 6.09 | Unstable | – |
| CC(=O)CN1CCN(CCSC(c2ccc(F)cc2)c2ccc(F)cc2)CC1 | 6.74 | 96 | 8.97 | 4.76 | – | – |
| C[C@@H]1CN(CCSC(c2ccc(F)cc2)c2ccc(F)cc2)C[C@H](C)N1CC(O)Cc1ccccc1 (some centres undefined) | – | 805 | 7.82 | – | – | – |
| C[C@H](O)CN1CCN(CCSC(c2ccc(F)cc2)c2ccc(F)cc2)CC1 | 7.42 | 104 | 8.59 | 5.40 | – | – |
